# Bioassay records (PubChem)
# Only some compounds are listed: those with a hit (about 3.9% of all), similar ones and a draw of the others.
# STAT3 act: increases IL-6 driven STAT3 reporter signal; U3A cells, IL-6 STAT3-luciferase reporter, luminescence; 100% = signal with IL-6 EC80 alone; activation (% of control), % at 5.6 µM; AID 871; 0.91% of 190,000 active;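 active = activation above the screen-wide mean of compound activation plus 3 SD, cut at about 130% in these data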
#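 Test system: STAT3-luciferase reporter U3A cells; Detection: reporter luminescence signal; Times: 1 h compound pre-exposure, 6 h IL-6 stimulation, 37 °C; Benchmarks: IL-6-only high control; Also added: IL-6 stimulus at 33 ng/mL final.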
# STAT1 blocker: STAT1 signaling inhibition; NIH 3T3 STAT1-luciferase reporter, IFN-gamma, luminescence; inhibition, % at 5.5 µM; 0.35% of 200,000 active; AID 920;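 active = inhibition above a set limit, the mean inhibition across all tested compounds plus 3 SD, cut at about 34% in these data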
# STAT1 activator: STAT1 signaling activation; NIH 3T3 STAT1-luciferase reporter, IFN-gamma, luminescence; 100% = IFN-gamma alone, no compound; activation (% of control), % at 5.5 µM; 2.6% of 200,000 active;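 active = activation above the screen-wide mean activation plus 3 SD, cut at about 130% in these data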
# APP 5'UTR act: activates APP 5'UTR luciferase reporter. 1% of 190,000 active. activation, % at 2 µM. SH-SY5Y APP 5'UTR luciferase reporter, luminescence; zero percent = DMSO vehicle wells. AID 1276;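 active = activation above a set limit, based on mean plus 3 SD of controls, cut at about 140% in these data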
# NF-kB expr up: NF-kB expression increase, human neuronal cells | NF-kB reporter expression; stronger effect = higher value | 1.6% of 190,000 active | fold change at 12.5 µM; in the data active = fold change above about 3.3
# Pf gamet viab: P. falciparum stage V gametocyte viability inhibition. inhibition, % at 10.9 µM. P. falciparum stage V gametocytes, ATP luminescence, 24 h. 0.065% of 150,000 active;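 active = inhibition above the mean plus 3 SD of compounds within the control limits, set per campaign, cut at about 38% in these data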
# Hits are given with their value; - = inactive; . = no result shown.
SMILES,STAT3 act,STAT1 blocker,STAT1 activator,APP 5'UTR act,NF-kB expr up,Pf gamet viab
C/C(=N/NC(=O)CNS(=O)(=O)c1ccc(C)cc1)c1cccc([N+](=O)[O-])c1,-,-,-,-,-,-
CCCCNc1c(N)n(CC(C)C)c(=O)[nH]c1=O,-,-,-,-,-,-
CCCCn1c(N)c(N(CCC(C)C)C(=O)COC(=O)c2ccco2)c(=O)[nH]c1=O,-,-,-,-,-,.
Cc1ccc(NC(=O)c2sc3ccccc3c2Cl)nc1,-,-,-,192,-,-
CC(C)C(=O)Nc1ccc(NC(=O)c2ccccc2Cl)nc1,-,-,132.4,-,-,-
CCOc1ccc(-c2cn(-c3ccc(OC)cc3)c(SC)n2)cc1,-,-,143.6,-,3.8,-
O=C(NC12CC3CC(CC(C3)C1)C2)c1ccc(-c2ccc(Br)cc2)o1,-,-,143.5,-,-,-
Cn1nc(-c2ccc(Cl)cc2)c2cc(C(=O)N3CCCC3)sc21,-,-,-,-,-,.
c1ccc(-c2noc(COc3ccc4c(c3)OCO4)n2)cc1,-,-,-,-,4.06,.
Cc1cccc(NC(=O)c2cc(=O)c3ccccc3o2)n1,-,-,134.1,-,-,.
Cc1ccc(NC(=O)C2CCCN(C(=O)c3ccc(Cl)cc3)C2)cc1S(=O)(=O)N1CCOCC1 (stereo not given),-,-,-,-,-,-
CCC1=NN(C(=O)Cc2ccc([N+](=O)[O-])cc2)C(O)(C(C)(C)C)C1 (stereo not given),-,-,-,-,3.5,.
Cc1nn(C)cc1/C=N/NC(=S)Nc1ccccc1,-,-,-,-,3.4,-
CC1(C)CC(=O)C2=C(C1)Nc1ccccc1NC2c1ccc([N+](=O)[O-])cc1 (stereo not given),.,.,.,.,.,-
Cc1ccccc1S(=O)(=O)N1[C@@H](c2ccc(F)cc2)C(C(=O)O)=CC[C@H]1c1ccc(Cl)cc1,.,.,.,.,.,-
COc1ccc(NC(=O)c2cc3cc(OC)ccc3oc2=O)cc1,.,.,.,.,.,-
CN1CCN(C(=O)C(N)Cc2ccccc2)CC1 (stereo not given),-,-,-,-,-,-
N/C(=N\OC(=O)c1ccc2ccccc2c1)c1ccccn1,-,70.6,-,158.2,4.28,.
c1ccc(COc2ccc(-c3csnn3)cc2)cc1,-,-,136,-,-,.
O=c1c2ccccc2nnn1COc1cccc(Cl)c1,-,-,131,-,-,-
CNC(=S)Nc1ccc(-c2nc3ccc(C)cc3s2)cc1,-,-,-,172,.,-
O=C(Nc1cc2c(cc1Cl)OCCCO2)c1ccco1,-,-,146.5,-,-,-
COC(=O)CSc1nc2ccccc2o1,-,-,-,-,-,.
Cc1ccc(S(=O)(=O)N2C(=O)CCC2C(N)=O)cc1 (stereo not given),.,.,.,.,.,-
CC(C)c1ccc(C(=O)NC2=NCCS2)cc1,-,-,145,167,-,-
SMILES,STAT3 act,STAT1 blocker,STAT1 activator,APP 5'UTR act,NF-kB expr up,Pf gamet viab
Cc1cc(C)nc(/N=C(\N)Nc2ccc(OCc3ccccc3)cc2)n1,-,-,-,-,-,-
COc1ccc(-n2c(O)c(/C=C3\C=Nc4ccccc43)c(=O)[nH]c2=O)cc1,.,.,.,.,.,-
O=C(/C=C/c1ccccc1Cl)Nc1ccccc1,.,.,.,.,.,-
CSc1nnc2c(n1)[nH]c1c(C)cccc12,-,-,-,-,-,.
COC(=O)C(C)Oc1ccc(Cl)c(CN2OCC(C)(C)C2=O)c1 (stereo not given),.,.,.,.,.,-
O=C(NNc1nc2cc3c(cc2s1)OCCO3)c1ccccc1,-,-,132,-,-,-
Cc1cccc(C2c3[nH]c4ccccc4c3CCN2C(=O)c2cc3c([nH]c2=O)CCCC3)n1 (stereo not given),-,-,-,-,-,-
CCc1cc(=O)[nH]c(SCCC(F)=C(F)F)n1,-,-,-,-,-,-
C=C(C(=O)c1ccccc1)C(C)C(=C)C(=O)c1ccccc1,-,-,-,-,8.52,-
COCCN1C(=O)N[C@@H](CCc2ccccc2)[C@H](C(=O)OC)[C@H]1C,.,.,.,.,.,-
O=C(OCc1ccccc1)c1cccc(-c2nnc(-c3ccccc3)o2)c1,-,-,-,-,-,-
CCOc1ccc(NC(=O)c2ccc3nccnc3c2)cc1,-,-,-,.,-,-
CN=c1scc(C)n1/N=C/c1cc(Br)c(O)c(Br)c1,-,-,-,-,5.49,-
O=C(c1cccs1)c1ccc(-c2cccs2)s1,-,-,-,158.4,5.34,.
Cc1ccccc1C(=O)Nc1ccccn1,-,-,-,-,-,.
CCOC(=O)c1cnc(-c2ccccc2)nc1N,-,-,145.6,-,4.95,.
NC(=O)COC(=O)CNC(=O)c1cc(Cl)cc([N+](=O)[O-])c1,-,-,-,-,-,-
CN(C(=O)c1ccco1)c1nnc(C23CC4CC(CC(C4)C2)C3)s1,133.3,-,139.5,-,-,.
CN(C)S(=O)(=O)c1ccc(/C(O)=C2/C(=O)C(=O)N(Cc3cccnc3)C2c2cccs2)cc1 (stereo not given),-,-,-,-,.,-
Cc1cccc(-n2ncc3c(NC(C)C)ncnc32)c1,-,-,150.1,158.2,4.97,.
CCOC(=O)c1oc2cc(C)cc(C)c2c1C,.,.,.,.,.,-
Cc1csc(NC(=O)CSc2nnc(-c3ccccc3)o2)n1,-,-,-,136.0,-,-
Cc1ccc(NC(=O)c2cc3nc(C)cc(C)n3n2)cc1,-,-,142.1,146.3,4.2,.
CC(C)(C)N=Cc1cc(-c2ccccc2)sc1O,-,-,138,.,-,-
O=C(c1ccc(Cl)cc1)c1coc2ccc(O)cc12,-,-,-,-,8.8,.
SMILES,STAT3 act,STAT1 blocker,STAT1 activator,APP 5'UTR act,NF-kB expr up,Pf gamet viab
C=CCNC(=O)COc1ccc(Br)cc1Cl,-,-,132,-,-,-
O=C1C(Cl)=C(N2CCCCC2)C(=O)N1c1ccccc1Cl,-,-,-,-,-,.
COc1cccc(C(c2c(N)[nH]c(=S)[nH]c2=O)c2c(N)[nH]c(=S)[nH]c2=O)c1,.,.,.,.,.,-
O=[N+]([O-])c1ccccc1/C=N/NC1=NCCCCC1,-,-,132.8,-,-,-
Cc1nnc(SCc2cnc(-c3ccc(C(C)C)cc3)s2)n1C,-,37,-,152,5.7,-
O=C1NC(=O)/C(=C\c2ccc(OCc3cccc(C(=O)O)c3)c(Cl)c2)N1,-,71,-,-,-,.
O=C(c1cc2c(=O)n3ccccc3nc2s1)N1CCOCC1,-,-,131.2,-,-,-
CCCc1ccc(OCc2ccc(C(=O)O)o2)c(OC)c1,-,-,-,-,4.2,.
Cc1c(NC(=S)NC(=O)c2sc3ccccc3c2Cl)cccc1C(=O)O,-,-,-,186,-,-
CN(C(=O)COC(=O)CNC(=O)c1ccc(Cl)cc1Cl)c1ccccc1,-,-,-,-,-,-
CCOc1ccc2nc(SCC(=O)N(C)C)[nH]c2c1,-,-,133.0,-,-,-
CCCC(=O)OCC(=O)Nc1ccc2[nH]c(=O)[nH]c2c1,-,-,-,-,-,-
Cc1cc2n(n1)C(c1c[nH]c3ccccc13)Nc1ccccc1-2 (stereo not given),139,-,-,-,-,.
Cc1onc(-c2c(F)cccc2Cl)c1C(=O)OCn1nnc2ccccc2c1=O,-,-,-,-,5.56,.
C=CCN(C(=O)c1ccc(Cl)cc1)c1ccccc1C(=O)NCC(=O)O,.,.,.,.,.,-
Cc1cc(O)ccc1N/C=C/c1onc(C)c1[N+](=O)[O-],-,-,134.6,162.1,-,-
N#C/C(=N\Nc1ccccc1)C(=N)N1CCCCC1,-,-,129,-,4.5,-
